Measured values: ChEMBL document CHEMBL1136574, “Organic phenyl arsonic acid compounds with potent antileukemic activity” (Bioorg Med Chem Lett, 2003)
pIC50: −log10 of the molar value.

Tests used:
[1] = system: MOLT-3; assay: Antileukemic activity against human leukemia MOLT-3(T-lineage ALL) cell line; assay type: functional, cell-based
Procedure, shortened: (§1)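 Cells treated with compounds in 96-well plates, incubated 48 h at 37 °C; cytotoxicity read by MTT assay; IC50 values calculated by curve fitting.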

[2] = system: NALM-6; assay: Antileukemic activity against human leukemia NALM-6 (B-lineage ALL) cell line; assay type: functional, cell-based; procedure, shortened: as §1

SMILES | pIC50 [1] | pIC50 [2]
COc1cc2ncnc(Nc3ccc([As](=O)(O)O)cc3)c2cc1OC | < 4.00 | < 4.00
COc1cc2ncnc(Nc3ccccc3[As](=O)(O)O)c2cc1OC | 4.25 | 4.33
CSc1nccc(Nc2ccc(/N=N/c3ccc([As](=O)(O)O)cc3)cc2)n1 | 5.39 | 5.21
O=[As](O)(O)c1ccc(/N=N/c2ccc(Nc3[nH]cnc4ncnc3-4)cc2)cc1 | 4.67 | 4.65
COc1cc2ncnc(Nc3ccc(/N=N/c4ccc([As](=O)(O)O)cc4)cc3)c2cc1OC | 4.86 | 4.77
O=[As](O)(O)c1ccc(/N=N/c2ccc(Nc3nc(C(Cl)(Cl)Cl)nc4ccccc34)cc2)cc1 | 5.70 | 5.96
CSc1nccc(Nc2ccccc2[As](=O)(O)O)n1 | 5.64 | 5.82
CSc1nccc(Nc2ccc([As](=O)(O)O)cc2)n1 | 5.04 | 5.25
O=[As](O)(O)c1ccc(Nc2nc(C(Cl)(Cl)Cl)nc3ccccc23)cc1 | < 4.00 | < 4.00
O=[As](O)(O)c1ccccc1Nc1nc(C(Cl)(Cl)Cl)nc2ccccc12 | < 4.00 | < 4.00
Nc1ccc([As](=O)(O)O)cc1 [ARSANILIC ACID] |  | < 4.00
